Experiments:
[1] = Cmax in Sprague-Dawley rat at 50 mg/kg, po measured upto 24 hrs by HPLC analysis; format: ADME, organism-based; design: dose 50 mg/kg, route oral; conditions: in vivo
Method in brief: (§1)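 SD rats, 180–220 g; single intravenous dose 2.5 mg/kg or oral doses of 25, 50 or 200 mg/kg, n = 6, half of each sex. Serum sampling, acetonitrile deproteinisation and HPLC quantification followed the mouse procedure. Parameters derived from concentration–time data; F% obtained from the oral and IV exposures.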

[2] = Cmax in Sprague-Dawley rat at 25 mg/kg, po measured upto 24 hrs by HPLC analysis; format: ADME, organism-based; design: dose 25 mg/kg, route oral; conditions: in vivo; method in brief: as §1
[3] = tested on: Mycobacterium tuberculosis; test: Antimycobacterial activity against Mycobacterium tuberculosis H37Rv ATCC 27294 assessed as reduction in bacterial cell growth incubated for 7 days by microplate alamar blue assay; format: functional; conditions: H37Rv ATCC 27294, 168 h
Method in brief: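 MABA: H37Rv or clinical MDR isolates (resistant to INH and RFP, Beijing Chest Hospital patients) grown to late log phase in 7H9 with glycerol, Tween 80 and ADC, washed, filtered and frozen. Two-fold compound dilutions with 2 × 10⁵ CFU per well, 37 °C; Alamar blue plus Tween 80 added on day 7, fluorescence (ex 530/em 590) read after 16–24 h. MIC = lowest concentration giving ≥90% fluorescence reduction versus mean of bacterium-only controls; RIF and INH as positive controls.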

[4] = AUC (0 to infinity) in Sprague-Dawley rat at 50 mg/kg, po by HPLC analysis; format: ADME, organism-based; design: dose 50 mg/kg, time infinity, route oral; conditions: in vivo; method in brief: as §1
CYP2D6 = CYP2D6 (Homo sapiens, UniProt P10635); test: (§2) Inhibition of CYP2D6 (unknown origin); format: ADME
[5] = Oral bioavailability in Sprague-Dawley rat at 25 mg/kg measured upto 24 hrs by HPLC analysis; format: ADME, organism-based; conditions: in vivo; method in brief: as §1
[6] = Acute toxicity in Sprague-Dawley rat assessed as death at 2 g/kg, po measured continuously for first 4 hrs followed by every 1 hr for next 24 hrs and subsequent 8 hrs interval for 7 days; format: organism-based; conditions: in vivo, 2000 mg/kg
Method in brief: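 SD rats, 180–220 g, randomised, ten per group, food withheld overnight. Single oral dose of 2 g/kg suspended in 5% CMC; controls given vehicle only. Watched continuously for 4 h, hourly for the next 24 h, then every 8 h through day 7 for deaths or changes. Read-out is survivors/total at 7 days.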

CYP3A4 = CYP3A4 (Homo sapiens, UniProt P08684); test: (§3) Inhibition of CYP3A4 (unknown origin); format: ADME
CYP2C9 = CYP2C9 (Homo sapiens, UniProt P11712); test: (§4) Inhibition of CYP2C9 (unknown origin); format: ADME
[7] = Oral bioavailability in Sprague-Dawley rat at 50 mg/kg measured upto 24 hrs by HPLC analysis; format: ADME, organism-based; conditions: in vivo; method in brief: as §1
[8] = Half life in Sprague-Dawley rat at 200 mg/kg, po measured upto 24 hrs by HPLC analysis; format: ADME, organism-based; conditions: in vivo; method in brief: as §1
[9] = Mutagenicity in Salmonella typhimurium TA102 in absence of S9 fraction by mini-Ames test; format: toxicity; conditions: salmonella enterica subsp. enterica serovar typhimurium
[10] = Tmax in Sprague-Dawley rat at 25 mg/kg, po measured upto 24 hrs by HPLC analysis; format: ADME, organism-based; conditions: in vivo; method in brief: as §1
Cytochrome P450 2C19 = Cytochrome P450 2C19 (Homo sapiens, UniProt P33261); test: Inhibition of CYP2C19 (unknown origin); format: ADME
[11] = Tmax in Sprague-Dawley rat at 50 mg/kg, po measured upto 24 hrs by HPLC analysis; format: ADME, organism-based; conditions: in vivo; method in brief: as §1
[12] = tested on: Mycobacterium tuberculosis; test: Antituberculosis activity against Mycobacterium tuberculosis H37Rv infected in BALB/C mouse assessed as colony forming unit in lungs at 25 mg/kg, po administered once daily via gavage for 5 days per week for 3 weeks starting from 10 days post-infection (reference value: 6.44 +/- 0.34); format: functional
CYP1A2 = target: T1, CYP1A2 (Homo sapiens, UniProt P05177); test: (§5) Inhibition of CYP1A2 (unknown origin); format: ADME
T1 sequence (P05177 whole entry): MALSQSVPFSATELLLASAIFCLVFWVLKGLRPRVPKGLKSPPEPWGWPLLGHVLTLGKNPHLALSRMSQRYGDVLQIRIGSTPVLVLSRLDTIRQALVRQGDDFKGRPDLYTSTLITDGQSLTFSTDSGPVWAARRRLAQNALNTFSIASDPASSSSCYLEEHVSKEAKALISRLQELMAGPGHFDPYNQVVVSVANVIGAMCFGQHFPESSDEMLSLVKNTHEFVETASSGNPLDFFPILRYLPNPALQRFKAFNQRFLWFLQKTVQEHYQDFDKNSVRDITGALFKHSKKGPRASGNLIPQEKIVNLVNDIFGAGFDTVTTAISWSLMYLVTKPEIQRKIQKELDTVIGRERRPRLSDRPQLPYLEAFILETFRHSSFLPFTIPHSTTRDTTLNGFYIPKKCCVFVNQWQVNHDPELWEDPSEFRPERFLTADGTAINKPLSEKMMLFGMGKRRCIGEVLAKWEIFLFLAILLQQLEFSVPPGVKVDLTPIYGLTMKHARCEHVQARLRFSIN

[13] = Half life in Sprague-Dawley rat at 50 mg/kg, po measured upto 24 hrs by HPLC analysis; format: ADME, organism-based; conditions: in vivo; method in brief: as §1
[14] = AUC (0 to infinity) in ICR mouse at 25 mg/kg, po measured upto 24 hrs by HPLC analysis; format: ADME, organism-based; design: dose 25 mg/kg, time infinity, route oral; conditions: in vivo
Method in brief: (§6)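 Female SPF ICR mice, 18–22 g, fasted overnight, 3 per group; single oral dose 25 mg/kg as suspension in 0.5% CMC. Jugular vein blood drawn at 0.25, 0.5, 1, 2, 4, 6, 8 and 24 h; serum deproteinised with acetonitrile, dried, redissolved and quantified by HPLC. AUC, t1/2, Cmax and Tmax taken directly from concentration–time data.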

[15] = Half life in Sprague-Dawley rat at 2.5 mg/kg, iv measured upto 24 hrs by HPLC analysis; format: ADME, organism-based; conditions: in vivo; method in brief: as §1
[16] = AUC (0 to infinity) in Sprague-Dawley rat at 25 mg/kg, po by HPLC analysis; format: ADME, organism-based; design: dose 25 mg/kg, route oral, time infinity; conditions: in vivo; method in brief: as §1
[17] = Tmax in Sprague-Dawley rat at 200 mg/kg, po measured upto 24 hrs by HPLC analysis; format: ADME, organism-based; conditions: in vivo; method in brief: as §1
[18] = Cmax in ICR mouse at 25 mg/kg, po measured upto 24 hrs by HPLC analysis; format: ADME, organism-based; design: dose 25 mg/kg, route oral; conditions: in vivo; method in brief: as §6
[19] = AUC (0 to infinity) in Sprague-Dawley rat at 200 mg/kg, po by HPLC analysis; format: ADME, organism-based; design: dose 200 mg/kg, route oral, time infinity; conditions: in vivo; method in brief: as §1
[20] = Mutagenicity in Salmonella typhimurium TA100 in presence of S9 fraction by mini-Ames test; format: toxicity, subcellular; conditions: salmonella enterica subsp. enterica serovar typhimurium
[21] = AUC (0 to infinity) in Sprague-Dawley rat at 2.5 mg/kg, iv by HPLC analysis; format: ADME, organism-based; design: dose 2.5 mg/kg, route intravenous, time infinity; conditions: in vivo; method in brief: as §1
[22] = MRT in ICR mouse at 25 mg/kg, po measured upto 24 hrs by HPLC analysis; format: ADME, organism-based; conditions: in vivo; method in brief: as §6
[23] = Half life in Sprague-Dawley rat at 25 mg/kg, po measured upto 24 hrs by HPLC analysis; format: ADME, organism-based; conditions: in vivo; method in brief: as §1
[24] = tested on: Mycobacterium tuberculosis; test: Antimycobacterial activity against Mycobacterium tuberculosis H37Rv assessed as reduction in bacterial cell growth at 32 ug/ml by Low-oxygen recovery assay; format: functional
[25] = Mutagenicity in Salmonella typhimurium TA102 in presence of S9 fraction by mini-Ames test; format: toxicity, subcellular; conditions: salmonella enterica subsp. enterica serovar typhimurium
[26] = Cytotoxicity against African green monkey Vero cells assessed as reduction in cell viability; format: cell-based; conditions: chlorocebus sabaeus
[27] = Cmax in Sprague-Dawley rat at 200 mg/kg, po measured upto 24 hrs by HPLC analysis; format: ADME, organism-based; design: dose 200 mg/kg, route oral; conditions: in vivo; method in brief: as §1
[28] = Half life in ICR mouse at 25 mg/kg, po measured upto 24 hrs by HPLC analysis; format: ADME, organism-based; conditions: in vivo; method in brief: as §6
[29] = Oral bioavailability in Sprague-Dawley rat at 200 mg/kg measured upto 24 hrs by HPLC analysis; format: ADME, organism-based; conditions: in vivo; method in brief: as §1
[30] = tested on: Mycobacterium tuberculosis; test: Antituberculosis activity against Mycobacterium tuberculosis H37Rv infected in BALB/C mouse assessed as reduction in log10CFU in lungs at 25 mg/kg, po administered once daily for 5 days per week for a total of 3 weeks started on day 10 post-infection; format: functional
[31] = tested on: Mycobacterium tuberculosis; test: Antimycobacterial activity against Mycobacterium tuberculosis H37Rv assessed as reduction in bacterial cell growth by Low-oxygen recovery assay; format: functional
[32] = Mutagenicity in Salmonella typhimurium TA100 in absence of S9 fraction by mini-Ames test; format: toxicity; conditions: salmonella enterica subsp. enterica serovar typhimurium
[33] = Cmax in Sprague-Dawley rat at 2.5 mg/kg, iv measured upto 24 hrs by HPLC analysis; format: ADME, organism-based; design: dose 2.5 mg/kg, route intravenous; conditions: in vivo; method in brief: as §1
[34] = Tmax in ICR mouse at 25 mg/kg, po measured upto 24 hrs by HPLC analysis; format: ADME, organism-based; conditions: in vivo; method in brief: as §6
[35] = target: Voltage-gated inwardly rectifying potassium channel KCNH2 (Homo sapiens, UniProt Q12809); test: Inhibition of human ERG transfected in HEK293 cells by whole-cell patch clamp method; format: cell-based
Cytochrome P450 2D6 = Cytochrome P450 2D6 (Homo sapiens, UniProt P10635); test: as §2; format: ADME
Cytochrome P450 3A4 = Cytochrome P450 3A4 (Homo sapiens, UniProt P08684); test: as §3; format: ADME
Cytochrome P450 2C9 = Cytochrome P450 2C9 (Homo sapiens, UniProt P11712); test: as §4; format: ADME
Cytochrome P450 1A2 = target: T2, Cytochrome P450 1A2 (Homo sapiens, UniProt P05177); test: as §5; format: ADME
T2 sequence (P05177 whole entry): T1 sequence (P05177 whole entry)

Cytochrome P450 2C19, sequence (P33261 whole entry): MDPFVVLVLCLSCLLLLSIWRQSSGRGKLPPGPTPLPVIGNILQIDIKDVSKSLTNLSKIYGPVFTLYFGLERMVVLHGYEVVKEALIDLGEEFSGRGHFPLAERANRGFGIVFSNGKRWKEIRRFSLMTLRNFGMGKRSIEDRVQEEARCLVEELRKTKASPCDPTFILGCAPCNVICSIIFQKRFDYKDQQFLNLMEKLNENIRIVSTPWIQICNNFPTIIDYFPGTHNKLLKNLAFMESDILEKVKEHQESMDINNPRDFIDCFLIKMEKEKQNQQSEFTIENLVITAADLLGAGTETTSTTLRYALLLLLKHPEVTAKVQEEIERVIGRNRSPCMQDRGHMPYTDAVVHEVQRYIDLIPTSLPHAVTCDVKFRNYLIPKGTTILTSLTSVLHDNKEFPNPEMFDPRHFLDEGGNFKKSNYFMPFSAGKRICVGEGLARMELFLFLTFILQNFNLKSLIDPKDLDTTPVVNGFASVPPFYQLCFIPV
Voltage-gated inwardly rectifying potassium channel KCNH2, sequence (Q12809 whole entry): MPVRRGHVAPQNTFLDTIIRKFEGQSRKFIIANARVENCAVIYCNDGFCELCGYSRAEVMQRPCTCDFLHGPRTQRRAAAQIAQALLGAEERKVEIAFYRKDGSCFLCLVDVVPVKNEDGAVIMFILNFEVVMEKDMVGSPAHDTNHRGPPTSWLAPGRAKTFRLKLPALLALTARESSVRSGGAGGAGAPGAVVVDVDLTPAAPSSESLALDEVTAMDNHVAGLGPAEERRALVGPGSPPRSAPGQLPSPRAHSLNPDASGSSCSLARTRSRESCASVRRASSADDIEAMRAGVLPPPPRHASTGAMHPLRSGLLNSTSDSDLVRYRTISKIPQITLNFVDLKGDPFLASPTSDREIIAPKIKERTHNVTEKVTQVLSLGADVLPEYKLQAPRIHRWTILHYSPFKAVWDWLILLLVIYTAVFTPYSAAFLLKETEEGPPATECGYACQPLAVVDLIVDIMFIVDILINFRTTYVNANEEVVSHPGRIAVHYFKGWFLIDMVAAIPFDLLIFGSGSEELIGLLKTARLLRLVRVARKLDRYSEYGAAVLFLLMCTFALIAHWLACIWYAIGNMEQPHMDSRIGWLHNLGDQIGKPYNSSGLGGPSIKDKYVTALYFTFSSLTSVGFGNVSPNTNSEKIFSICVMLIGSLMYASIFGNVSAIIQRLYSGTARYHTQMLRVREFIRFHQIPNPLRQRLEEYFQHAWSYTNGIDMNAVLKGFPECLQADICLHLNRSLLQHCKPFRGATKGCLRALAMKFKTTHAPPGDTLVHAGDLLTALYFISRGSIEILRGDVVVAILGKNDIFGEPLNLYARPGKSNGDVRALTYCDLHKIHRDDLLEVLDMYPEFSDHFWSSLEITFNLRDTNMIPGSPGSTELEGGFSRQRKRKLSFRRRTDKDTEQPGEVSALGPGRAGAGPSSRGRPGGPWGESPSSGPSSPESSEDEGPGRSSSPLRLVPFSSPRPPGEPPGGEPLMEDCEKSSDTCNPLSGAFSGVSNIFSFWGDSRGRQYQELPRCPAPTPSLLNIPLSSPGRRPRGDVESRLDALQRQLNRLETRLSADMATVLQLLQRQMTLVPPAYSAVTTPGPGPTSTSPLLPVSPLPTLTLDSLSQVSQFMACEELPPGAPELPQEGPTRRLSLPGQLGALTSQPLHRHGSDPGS
CYP3A4, sequence (P08684 whole entry): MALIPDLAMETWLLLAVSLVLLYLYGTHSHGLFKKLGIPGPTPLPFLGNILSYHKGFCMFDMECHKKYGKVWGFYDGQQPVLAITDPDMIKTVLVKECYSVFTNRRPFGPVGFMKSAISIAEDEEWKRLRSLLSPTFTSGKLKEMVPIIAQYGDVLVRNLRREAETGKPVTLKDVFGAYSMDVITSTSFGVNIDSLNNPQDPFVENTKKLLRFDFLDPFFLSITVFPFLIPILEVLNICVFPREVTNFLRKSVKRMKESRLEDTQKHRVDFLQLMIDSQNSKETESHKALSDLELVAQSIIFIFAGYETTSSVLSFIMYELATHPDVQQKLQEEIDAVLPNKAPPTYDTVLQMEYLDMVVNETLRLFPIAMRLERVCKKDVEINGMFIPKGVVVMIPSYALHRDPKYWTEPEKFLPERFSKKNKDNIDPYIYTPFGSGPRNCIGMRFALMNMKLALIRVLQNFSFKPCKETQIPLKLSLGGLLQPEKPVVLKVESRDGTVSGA
CYP2D6, sequence (P10635 whole entry): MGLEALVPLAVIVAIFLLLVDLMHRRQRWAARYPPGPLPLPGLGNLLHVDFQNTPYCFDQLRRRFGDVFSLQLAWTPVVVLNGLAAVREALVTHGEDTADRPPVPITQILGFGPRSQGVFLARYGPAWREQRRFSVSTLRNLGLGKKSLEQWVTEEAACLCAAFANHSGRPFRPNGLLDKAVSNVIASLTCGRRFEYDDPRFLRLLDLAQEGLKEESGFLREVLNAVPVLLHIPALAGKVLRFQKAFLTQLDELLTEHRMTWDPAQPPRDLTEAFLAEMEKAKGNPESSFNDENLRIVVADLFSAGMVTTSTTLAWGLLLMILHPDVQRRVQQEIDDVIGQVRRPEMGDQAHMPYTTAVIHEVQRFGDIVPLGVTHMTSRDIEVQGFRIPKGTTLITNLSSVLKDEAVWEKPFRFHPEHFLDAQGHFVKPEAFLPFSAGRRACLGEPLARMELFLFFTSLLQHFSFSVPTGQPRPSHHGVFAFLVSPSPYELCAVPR
CYP2C9, sequence (P11712 whole entry): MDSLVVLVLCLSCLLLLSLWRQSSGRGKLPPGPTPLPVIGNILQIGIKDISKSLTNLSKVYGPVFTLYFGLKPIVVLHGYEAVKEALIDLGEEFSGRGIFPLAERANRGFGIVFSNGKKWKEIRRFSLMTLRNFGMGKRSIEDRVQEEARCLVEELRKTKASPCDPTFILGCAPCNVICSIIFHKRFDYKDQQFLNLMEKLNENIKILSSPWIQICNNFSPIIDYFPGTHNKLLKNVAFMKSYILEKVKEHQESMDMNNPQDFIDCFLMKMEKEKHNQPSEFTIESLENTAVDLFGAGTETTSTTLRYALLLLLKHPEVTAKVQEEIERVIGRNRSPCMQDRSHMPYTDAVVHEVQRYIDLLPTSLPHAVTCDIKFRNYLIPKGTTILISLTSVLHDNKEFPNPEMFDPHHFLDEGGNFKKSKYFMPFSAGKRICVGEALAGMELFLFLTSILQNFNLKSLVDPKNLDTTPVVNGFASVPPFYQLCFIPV
Cytochrome P450 3A4, sequence (P08684 whole entry): as the sequence (P08684 whole entry) above
Cytochrome P450 2D6, sequence (P10635 whole entry): as the sequence (P10635 whole entry) above
Cytochrome P450 2C9, sequence (P11712 whole entry): as the sequence (P11712 whole entry) above

Structure (SMILES)	Cmax [1] [ng/mL]	Cmax [2] [ng/mL]	MIC90 [3] [µg/mL]	AUC(0-inf) [4] [ng·h/mL]	IC50 (CYP2D6) [µM]	Activity [6]	Activity [9]	IC50 (Cytochrome P450 2C19) [µM]	Activity [12] [log10CFU]	AUC(0-inf) [14] [ng·h/mL]	Cmax [18] [ng/mL]	Activity [20]	MRT [22] [h]	inhibition at 32 µg/mL [24] [%]	Activity [25]	CC50 [26] [µg/mL]	half-life [28] [min]	MIC [31] [µg/mL]	Activity [32]	Tmax [34] [min]	further results
CON=C1CCC(CN2CCN(c3nc(=O)c4cc(C(F)(F)F)cc([N+](=O)[O-])c4s3)CC2)CC1 (stereo not given)	10100	6230	< 0.016	45900	> 10	Non-Toxic	Non-Toxic	7.8	2.4	27500	8570	Non-Toxic	2.46	86	Non-Toxic	> 64	99	> 32	Non-Toxic	15	bioavailability [5]: 46.1%; IC50 (CYP3A4): > 10 µM; IC50 (CYP2C9): > 10 µM; bioavailability [7]: 40.4%; half-life [8]: 404 min; Tmax [10]: 1.25 h; Tmax [11]: 1.67 h; IC50 (CYP1A2): > 10 µM; half-life [13]: 248 min; half-life [15]: 106 min; AUC(0-inf) [16]: 26800 ng·h/mL; Tmax [17]: 2.83 h; AUC(0-inf) [19]: 128000 ng·h/mL; AUC(0-inf) [21]: 5720 ng·h/mL; half-life [23]: 192 min; Cmax [27]: 18200 ng/mL; bioavailability [29]: 30.3%; Activity [30]: 4.04 log10CFU; Cmax [33]: 2590 ng/mL
CCON=C1CCC(CN2CCN(c3nc(=O)c4cc(C(F)(F)F)cc([N+](=O)[O-])c4s3)CC2)CC1 (stereo not given)	–	–	< 0.016	–	> 10	Non-Toxic	Non-Toxic	> 10	2	40600	15200	Non-Toxic	2.3	79	Non-Toxic	> 64	137	> 32	Non-Toxic	15	IC50 (CYP3A4): > 10 µM; IC50 (CYP2C9): > 10 µM; IC50 (CYP1A2): > 10 µM; IC50 ([35]; hek293): 38.9 µM; Activity [30]: 4.44 log10CFU
O=c1nc(N2CCN(CC3CCCCC3)CC2)sc2c([N+](=O)[O-])cc(C(F)(F)F)cc12 [MACOZINONE]	694	463	< 0.016	3120	–	Non-Toxic	Non-Toxic	3.77	2.65	1660	912	Non-Toxic	3.17	78	Non-Toxic	> 64	167	> 32	Non-Toxic	15	IC50 (Cytochrome P450 2D6): > 10 µM; bioavailability [5]: 10.7%; IC50 (Cytochrome P450 3A4): > 10 µM; IC50 (Cytochrome P450 2C9): > 10 µM; bioavailability [7]: 10.2%; half-life [8]: 346 min; Tmax [10]: 0.91 h; Tmax [11]: 1.33 h; IC50 (Cytochrome P450 1A2): > 10 µM; half-life [13]: 292 min; half-life [15]: 98.4 min; AUC(0-inf) [16]: 1600 ng·h/mL; Tmax [17]: 2.5 h; AUC(0-inf) [19]: 4720 ng·h/mL; AUC(0-inf) [21]: 1540 ng·h/mL; half-life [23]: 254 min; Cmax [27]: 804 ng/mL; IC50 [35]: 102 µM; bioavailability [29]: 3.82%; Cmax [33]: 1440 ng/mL
